In ChEMBL document CHEMBL1124083, “Synthesis and biological properties of actinomycin D chromophoric analogues substituted at carbon 7 with aziridine and cyclopropyl functions” (J Med Chem, 1988):
Converted amounts (≈) assume the structure as drawn. *1 amine or outer side, *2 acyl side, *3 side chain or, on linkers, in order; H or OH if unused. Where a SMILES comes first, the peptide text is derived from it. Bridges are numbered along the chain shown (N, C = ends). Roman numbers before positions name the chains, in order. [ ]: non-standard residue; d: D form. Actinocin(9to1) = Cc1c2oc3c(C)ccc(C(=O)[*:1])c3nc-2c(C(=O)[*:2])c(N)c1=O; NMeV = CN[C@H](C(=O)O)C(C)C; Sar = CNCC(=O)O

Key:
[1] = system: CCRF-CEM; assay: In vitro antitumor activity against human leukemic lymphoblastic cells (CCRF-CEM); format: functional; settings: read-out: ID50 (the source's name)
Summary of the method: (§1)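 Cells grown in suspension culture and exposed to compound for 48 h. Compounds dissolved in Me₂SO-saline, with less than 1% Me₂SO in the final growth medium. ID50 is the concentration in ng/mL giving 50% growth inhibition. Values are the mean of three experiments; SD ranged from 8% to 10% of the mean.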

[2] = The delta Tm value is a measure of a stabilization of the DNA helical structure as consequence of compound binding; format: ADME
Summary of the method: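 Calf-thymus DNA at 5.0 × 10⁻⁵ M with drug at 2.5 × 10⁻⁵ M in 0.01 M phosphate buffer (pH 7) containing 10⁻⁵ M EDTA. Thermal denaturation curves were recorded. ΔTm is the Tm of the DNA–drug complex minus the Tm of DNA alone.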

[3] = system: B16; assay: In vitro antitumor activity against murine melanoma cells (B16 melanoma cells); format: functional; settings: Mus musculus, read-out: ID50 (the source's name); summary of the method: as §1

IC50 [1] [µg/mL] | Delta Tm [2] [C] | IC50 [3] [µg/mL] | Structure (SMILES)
0.055 (≈ 0.0415 µM) | -0.6 | 0.038 (≈ 0.0287 µM) | Cc1c2oc3c(C)c(OCC4CC4)cc(C(=O)N[C@@H]4C(=O)N[C@H](C(C)C)C(=O)N5CCC[C@H]5C(=O)N(C)CC(=O)N(C)[C@@H](C(C)C)C(=O)O[C@@H]4C)c3nc-2c(C(=O)N[C@@H]2C(=O)N[C@H](C(C)C)C(=O)N3CCC[C@H]3C(=O)N(C)CC(=O)N(C)[C@@H](C(C)C)C(=O)O[C@@H]2C)c(N)c1=O
0.06 (≈ 0.0452 µM) | 4.8 | 0.055 (≈ 0.0414 µM) | Cc1c2oc3c(C)c(OCC(C)N)cc(C(=O)N[C@@H]4C(=O)N[C@H](C(C)C)C(=O)N5CCC[C@H]5C(=O)N(C)CC(=O)N(C)[C@@H](C(C)C)C(=O)O[C@@H]4C)c3nc-2c(C(=O)N[C@@H]2C(=O)N[C@H](C(C)C)C(=O)N3CCC[C@H]3C(=O)N(C)CC(=O)N(C)[C@@H](C(C)C)C(=O)O[C@@H]2C)c(N)c1=O (some centres not stated)
0.5 (≈ 0.368 µM) | 1.9 |  | Cc1c2oc3c(C)c(OCCNCCO)cc(C(=O)N[C@@H]4C(=O)N[C@H](C(C)C)C(=O)N5CCC[C@H]5C(=O)N(C)CC(=O)N(C)[C@@H](C(C)C)C(=O)O[C@@H]4C)c3nc-2c(C(=O)N[C@@H]2C(=O)N[C@H](C(C)C)C(=O)N3CCC[C@H]3C(=O)N(C)CC(=O)N(C)[C@@H](C(C)C)C(=O)O[C@@H]2C)c(N)c1=O
0.013 (≈ 0.0104 µM) | 8 | 0.0033 (≈ 0.00263 µM) | Cc1c2oc3c(C)ccc(C(=O)N[C@@H]4C(=O)N[C@H](C(C)C)C(=O)N5CCC[C@H]5C(=O)N(C)CC(=O)N(C)[C@@H](C(C)C)C(=O)O[C@@H]4C)c3nc-2c(C(=O)N[C@@H]2C(=O)N[C@H](C(C)C)C(=O)N3CCC[C@H]3C(=O)N(C)CC(=O)N(C)[C@@H](C(C)C)C(=O)O[C@@H]2C)c(N)c1=O [DACTINOMYCIN] (I: T[dV]P[Sar][NMeV] / II: T[dV]P[Sar][NMeV]; ester I:1-I:C, II:1-II:C; linker I:N-II:N via Actinocin(9to1))

Structure (SMILES) | IC50 [1] [µg/mL] | Delta Tm [2] [C] | IC50 [3] [µg/mL]
Cc1c2oc3c(C)c(OCC4CN4)cc(C(=O)N[C@@H]4C(=O)N[C@H](C(C)C)C(=O)N5CCC[C@H]5C(=O)N(C)CC(=O)N(C)[C@@H](C(C)C)C(=O)O[C@@H]4C)c3nc-2c(C(=O)N[C@@H]2C(=O)N[C@H](C(C)C)C(=O)N3CCC[C@H]3C(=O)N(C)CC(=O)N(C)[C@@H](C(C)C)C(=O)O[C@@H]2C)c(N)c1=O (some centres not stated) | 0.076 (≈ 0.0573 µM) | 2.8 | 0.11 (≈ 0.0829 µM)
Cc1c2oc3c(C)c(OCCN4CC4)cc(C(=O)N[C@@H]4C(=O)N[C@H](C(C)C)C(=O)N5CCC[C@H]5C(=O)N(C)CC(=O)N(C)[C@@H](C(C)C)C(=O)O[C@@H]4C)c3nc-2c(C(=O)N[C@@H]2C(=O)N[C@H](C(C)C)C(=O)N3CCC[C@H]3C(=O)N(C)CC(=O)N(C)[C@@H](C(C)C)C(=O)O[C@@H]2C)c(N)c1=O | 0.3 (≈ 0.224 µM) | 1.8 | 0.14 (≈ 0.104 µM)
